The results in this text go back to ChEMBL document CHEMBL3244084, “A study of the mechanism of halothane-induced liver necrosis. Role of covalent binding of halothane metabolites to liver proteins in the rat” (J Med Chem, 1977).

Molecules are shown by their SMILES. The source made the active and inactive calls. The calls are words filed in the database; no cut-off is given here. Some results are limits rather than exact numbers.

In data set [1] the test system is Liver. Kind of data set: Protein binding in phenobarbital pretreated Sprague-Dawley rat liver protein at 4.6 to 23 mmol/kg, ip measured per mg of protein up to 24 hrs by scintillation counting. It is filed as ADME, organism-based. Particulars: in vivo. In short, it runs like this: (§1)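 Male Sprague-Dawley rats, normal or phenobarbital-pretreated (80 mg/kg ip, 3 days), received ip [1-14C]halothane in olive oil (50 µCi/kg). Liver homogenized 1 g/3 ml water at 0 °C. Protein precipitate washed ten times with hot (60 °C) methanol-ether 3:1, then digested in 1 N NaOH and counted. Protein measured by Lowry against BSA. Result expressed as nmol halothane equivalents per mg protein. Blank from [14C]halothane added to control homogenate was subtracted. Six rats.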

Data set [2] concerns Rattus norvegicus. In words: Toxicity in phenobarbital pretreated Sprague-Dawley rat assessed as multiple, discrete foci of liver parenchymal cell necrosis at 11.5 mmol/kg, ip measured after 0.5 to 24 hrs by histopathological/light microscopy analysis (reference value: 0%). It is filed as organism-based. To be noted: in vivo. In short, it runs like this: (§2)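 Normal or phenobarbital-pretreated male Sprague-Dawley rats dosed ip with [14C]halothane in olive oil; controls received the vehicle. Rats killed by cervical dislocation 0.5-24 h after dosing. Liver slices fixed in 10% buffered formalin (pH 7.0) and paraffin-embedded. 6-µm sections stained with H&E and read by light microscopy. Necrosis graded on a 0-4+ scale. Six rats per time point.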

Data set [3] concerns Rattus norvegicus. In words: Toxicity in Sprague-Dawley rat assessed as liver necrosis at 23 mmol/kg, ip measured after 0.5 to 24 hrs by histopathological/light microscopy analysis (reference value: 0%). Particulars: in vivo. It is filed as organism-based. In short, it runs like this: as §2
Data set [4] deals with Rattus norvegicus. In words: Anesthetic activity in Sprague-Dawley rat assessed as duration of anesthesia at 11.5 mmol/kg, ip. In kind it is functional. In short, it runs like this:
(§3)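 Male Sprague-Dawley rats, 100-120 g, fasted overnight before dosing, fed afterwards. Single ip dose of [1-14C]halothane in olive oil (diluted with unlabeled halothane; 50 µCi 14C/kg). Duration of anesthesia recorded in normal and phenobarbital-pretreated rats. Pretreatment was phenobarbital sodium 80 mg/kg ip in water for 3 days, with use on day 4. Six rats per group.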

Data set [5] deals with Rattus norvegicus. Kind of data set: Toxicity in Sprague-Dawley rat assessed as liver necrosis at 4.6 mmol/kg, ip measured after 0.5 to 24 hrs. It is filed as organism-based. Particulars: in vivo. In short, it runs like this:
as §2

Data set [6] relates to Rattus norvegicus. Kind of data set: Toxicity in Sprague-Dawley rat assessed as mortality at 23 mmol/kg, ip measured up to 24 hrs. Particulars: in vivo. In kind it is organism-based. The method, boiled down:
(§4)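 Male Sprague-Dawley rats, 100-120 g, fasted overnight before dosing and fed afterwards. Some received phenobarbital sodium 80 mg/kg ip in water for 3 days and were used on day 4. [1-14C]halothane in olive oil, 50 µCi/kg, was given ip. Mortality was recorded over the sacrifice schedule of 0.5-24 h, with six rats per time point. Vehicle controls received olive oil.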

In data set [7] the test system is Rattus norvegicus. Kind of data set: Toxicity in phenobarbital pretreated Sprague-Dawley rat assessed as liver necrosis at 4.6 mmol/kg, ip measured after 0.5 to 24 hrs by histopathological/light microscopy analysis (reference value: 0%). In kind it is organism-based. To be noted: in vivo. In short, it runs like this: as §2
Data set [8] relates to Rattus norvegicus. Kind of data set: Toxicity in Sprague-Dawley rat assessed as liver necrosis at 11.5 mmol/kg, ip measured after 0.5 to 24 hrs by histopathological/light microscopy analysis (reference value: 0%). In kind it is organism-based. Particulars: in vivo. In short, it runs like this:
as §2

In data set [9] the test system is Rattus norvegicus. In words: Toxicity in phenobarbital pretreated Sprague-Dawley rat assessed as liver necrosis at 11.5 mmol/kg, ip measured after 24 hrs. In kind it is organism-based. To be noted: in vivo.
Data set [10] relates to Liver. In words: Protein binding in Sprague-Dawley rat liver protein at 4.6 to 23 mmol/kg, ip measured per mg of protein up to 24 hrs by scintillation counting. In kind it is ADME, organism-based. To be noted: in vivo. The method, boiled down: as §1
For data set [11], the system named is Rattus norvegicus. Kind of data set: Drug uptake in Sprague-Dawley rat assessed as radioactivity in DNA fraction at 4.6 to 23 mmol/kg, ip measured up to 24 hrs by scintillation counting. It is filed as ADME, organism-based. Particulars: in vivo. In short, it runs like this: (§5)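 Male Sprague-Dawley rats, 100-120 g, fasted overnight. [1-14C]Halothane in olive oil (50 µCi/kg) given ip at 4.6, 11.5 or 23.0 mmol/kg. Rats killed at 0.5-24 h. Lipid fraction isolated from 1 g liver by the Folch method; DNA fraction by the Irving-Veazey method; proteins handled as for binding. Radioactivity counted by liquid scintillation. Means of six rats.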

The test system of data set [12] is Rattus norvegicus. In words: Toxicity in Sprague-Dawley rat assessed as liver necrosis at 4.6 mmol/kg, ip measured after 0.5 to 24 hrs by histopathological/light microscopy analysis (reference value: 0%). It is filed as organism-based. Particulars: in vivo. The method, boiled down:
as §2

Data set [13] concerns Rattus norvegicus. In words: Drug uptake in Sprague-Dawley rat assessed as radioactivity in lipid fraction at 4.6 to 23 mmol/kg, ip measured at 1 to 6 hrs by scintillation counting. In kind it is ADME, organism-based. Particulars: in vivo. In short, it runs like this: as §5
For data set [14], the system named is Rattus norvegicus. In words: Toxicity in Sprague-Dawley rat assessed as serum glutamic pyruvic transaminase level in blood at 4.6 mmol/kg, ip measured after 0.5 to 24 hrs (reference value: 14 +/- 2 IU/L). It is filed as organism-based. Particulars: in vivo.
In data set [15] the test system is Rattus norvegicus. Kind of data set: Toxicity in Sprague-Dawley rat assessed as mortality at 11.5 mmol/kg, ip measured up to 24 hrs. It is filed as organism-based. Particulars: in vivo. In short, it runs like this:
as §4

Data set [16] relates to Rattus norvegicus. Kind of data set: Toxicity in phenobarbital pretreated Sprague-Dawley rat assessed as serum glutamic pyruvic transaminase level in blood at 23 mmol/kg, ip measured after 0.5 to 24 hrs (reference value: 15 +/- 2 IU/L). It is filed as organism-based. Particulars: in vivo.
Data set [17] deals with Rattus norvegicus. Kind of data set: Toxicity in phenobarbital pretreated Sprague-Dawley rat assessed as mortality at 11.5 mmol/kg, ip measured up to 24 hrs. In kind it is organism-based. To be noted: in vivo. In short, it runs like this:
as §4

The test system of data set [18] is Rattus norvegicus. In words: Toxicity in phenobarbital pretreated Sprague-Dawley rat assessed as serum glutamic pyruvic transaminase level in blood at 4.6 mmol/kg, ip measured after 0.5 to 24 hrs (reference value: 15 +/- 2 IU/L). Particulars: in vivo. In kind it is organism-based.
The subject of data set [19] is Rattus norvegicus. Kind of data set: Toxicity in phenobarbital pretreated Sprague-Dawley rat assessed as liver necrosis at 4.6 mmol/kg, ip measured after 0.5 to 24 hrs. In kind it is organism-based. To be noted: in vivo. In short, it runs like this:
as §2

Data set [20] concerns Rattus norvegicus. In words: Toxicity in Sprague-Dawley rat assessed as serum glutamic pyruvic transaminase level in blood at 23 mmol/kg, ip measured after 0.5 to 24 hrs (reference value: 14 +/- 2 IU/L). It is filed as organism-based. Particulars: in vivo.
Data set [21] relates to Rattus norvegicus. Kind of data set: Drug uptake in Sprague-Dawley rat assessed as radioactivity in lipid fraction at 4.6 to 23 mmol/kg, ip measured at 6 to 8 hrs by scintillation counting. In kind it is ADME, organism-based. Particulars: in vivo. In short, it runs like this: as §5
Data set [22] has as its system Rattus norvegicus. Kind of data set: Toxicity in phenobarbital pretreated Sprague-Dawley rat assessed as liver necrosis at 23 mmol/kg, ip measured after 24 hrs. To be noted: in vivo. It is filed as organism-based.
Data set [23] deals with Rattus norvegicus. In words: Toxicity in phenobarbital pretreated Sprague-Dawley rat assessed as mortality at 23 mmol/kg, ip measured up to 24 hrs. Particulars: in vivo. In kind it is organism-based. In short, it runs like this:
as §4

The test system of data set [24] is Rattus norvegicus. In words: Toxicity in phenobarbital pretreated Sprague-Dawley rat assessed as mortality at 4.6 mmol/kg, ip measured up to 24 hrs. In kind it is organism-based. To be noted: in vivo. The method, boiled down:
as §4

Data set [25] has as its system Rattus norvegicus. In words: Toxicity in Sprague-Dawley rat assessed as liver necrosis at 23 mmol/kg, ip measured after 4 to 24 hrs. In kind it is organism-based. Particulars: in vivo. The method, boiled down: as §2
Data set [26] deals with Rattus norvegicus. In words: Drug uptake in Sprague-Dawley rat assessed as radioactivity in liver protein at 4.6 to 23 mmol/kg, ip measured up to 24 hrs by scintillation counting. In kind it is ADME, organism-based. To be noted: in vivo. In short, it runs like this:
as §5

Data set [27] relates to Rattus norvegicus. Kind of data set: Toxicity in Sprague-Dawley rat assessed as mortality at 4.6 mmol/kg, ip measured up to 24 hrs. In kind it is organism-based. Particulars: in vivo. In short, it runs like this:
as §4

In data set [28] the test system is Rattus norvegicus. Kind of data set: Toxicity in phenobarbital pretreated Sprague-Dawley rat assessed as serum glutamic pyruvic transaminase level in blood at 11.5 mmol/kg, ip measured after 0.5 to 24 hrs (reference value: 15 +/- 2 IU/L). It is filed as organism-based. Particulars: in vivo.
Data set [29] concerns Rattus norvegicus. Kind of data set: Toxicity in phenobarbital pretreated Sprague-Dawley rat assessed as multiple, discrete foci of liver parenchymal cell necrosis at 23 mmol/kg, ip measured after 0.5 to 24 hrs by histopathological/light microscopy analysis (reference value: 0%). In kind it is organism-based. Particulars: in vivo. The method, boiled down: as §2
Data set [30] relates to Rattus norvegicus. In words: Toxicity in Sprague-Dawley rat assessed as liver necrosis at 11.5 mmol/kg, ip measured after 4 to 24 hrs. It is filed as organism-based. Particulars: in vivo. The method, boiled down: as §2
Data set [31] relates to Rattus norvegicus. Kind of data set: Toxicity in Sprague-Dawley rat assessed as serum glutamic pyruvic transaminase level in blood at 11.5 mmol/kg, ip measured after 0.5 to 24 hrs (reference value: 14 +/- 2 IU/L). It is filed as organism-based. To be noted: in vivo.
Data set [32] has as its system Rattus norvegicus. Kind of data set: Anesthetic activity in Sprague-Dawley rat assessed as duration of anesthesia at 23 mmol/kg, ip. It is filed as functional. The method, boiled down: as §3
The test system of data set [33] is Rattus norvegicus. In words: Anesthetic activity in Sprague-Dawley rat assessed as duration of anesthesia at 4.6 mmol/kg, ip. Particulars: tested as the 14C-labelled form. In kind it is functional, organism-based. The method, boiled down:
as §3

Take `F[14C](F)(F)C(Cl)Br` (stereo not drawn): the PB with Liver [1] is over 2 nmol/mg; with Liver [10] it was 0.8 nmol/mg. Moreover, the Activity in the data set on Rattus norvegicus [2] is recorded as under 6%; in the data set on Rattus norvegicus [3], 0%; with Rattus norvegicus [5] it was “Non-toxic”; with Rattus norvegicus [6], “Non-toxic”; in the data set with Rattus norvegicus [7], 0%; with Rattus norvegicus [8], 0%. Besides, the Activity result in the data set on Rattus norvegicus [9] is “Toxic”; with Rattus norvegicus [12], 0%; in the data set with Rattus norvegicus [14], 16 IU/L; in the data set on Rattus norvegicus [15], “Non-toxic”; with Rattus norvegicus [16], 58 IU/L; in the data set on Rattus norvegicus [17], “Non-toxic”. The Activity is recorded as 19 IU/L with Rattus norvegicus [18]; “Non-toxic” in the data set with Rattus norvegicus [19]; 18 IU/L with Rattus norvegicus [20]; “Toxic” in the data set on Rattus norvegicus [22]; “Non-toxic” in the data set with Rattus norvegicus [23]; “Non-toxic” in the data set on Rattus norvegicus [24]. Moreover, the Activity entry was “Non-toxic” in the data set with Rattus norvegicus [25]; “Non-toxic” with Rattus norvegicus [27]; 37 IU/L in the data set with Rattus norvegicus [28]; 6% in the data set on Rattus norvegicus [29]; “Non-toxic” in the data set with Rattus norvegicus [30]; 18 IU/L with Rattus norvegicus [31]. Besides, the Time in the data set with Rattus norvegicus [4] came to 1.92 h; with Rattus norvegicus [32], 3.75 h. The Drug uptake entry in the data set on Rattus norvegicus [11] is “Not Active”; in the data set with Rattus norvegicus [13], “Active”; with Rattus norvegicus [21], “Not Active”; in the data set on Rattus norvegicus [26], “Active”.

`FC(F)(F)C(Cl)Br` (stereo not drawn): in the data set with Rattus norvegicus [33], the result was inactive.
